Experimental data as given in ChEMBL document CHEMBL1127034, “Synthesis, antiproliferative, and antiviral activity of 4-amino-1-(beta-D-ribofuranosyl)pyrrolo[2,3-d]pyridazin-7(6H)-one and related derivatives” (J Med Chem, 1993).

Legend:
Homo sapiens [1] = species on record: Homo sapiens; assay: Tested for in vitro cell growth inhibition of H.Ep. 2 cells; No significant effect; assay type: functional, cell-based
Procedure, shortened: (§1)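 H.Ep.2 cells grown in MEM/Earle's with 15% heat-inactivated calf serum, 5% CO2. 2000 cells/well plated in 5% calf serum; compound added 1 day later. […] Top concentration 100 μM.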

HFF = assay: Tested for cytotoxicity in human foreskin fibroblasts at time of HCMV plaque enumeration; assay type: functional, cell-based
Procedure, shortened: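 HFF cells (MEM/Earle's, 10% fetal bovine serum), uninfected cells within HCMV plaque-reduction wells. Drug cytopathology scored visually at 30-fold magnification on a 0-4+ scale on the day of staining for plaque enumeration. IC50 from regression against log concentration.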

L1210 [2] = assay: Tested for in vitro cell growth inhibition of L1210 cells; assay type: functional, cell-based; conditions: Mus musculus
Procedure, shortened: (§2)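 L1210 cell number counted at 0, 48 and 96 h across a range of concentrations. Growth rate is the slope of semilog cell number vs time as percent of control (ratio of control to treated doubling time); the 48-96 h rate is used if growth slowed. IC50 halves growth rate. Top concentration 100 μM.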

NCI-H417 [3] = assay: Tested for in vitro cell growth inhibition of NCI-N417 cells; No significant effect; assay type: functional, cell-based, Homo sapiens
[4] = Tested for in vitro cell growth inhibition of NCI-H146 cells; No significant effect; assay type: functional, cell-based, Homo sapiens
Calu-1 [5] = assay: Tested for in vitro cell growth inhibition of CALU-1 cells; No significant effect; assay type: functional, cell-based, Homo sapiens
Procedure, shortened: (§3)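 Adherent tumor lines in RPMI 1640 + 5% fetal bovine serum (UMSCC-10A: MEM-5). Cells/well: UMSCC-10A, CALU-1, NCI-H1437 and HT-29 2000; NCI-H460 1000; DLD-1 1000; SW-620 7500. Compound added 1 day after plating. Sulforhodamine B readout on day 5 (NCI-H460 and SW-620: day 4). IC50 halves growth rate vs control. Top concentration 100 μM.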

Human betaherpesvirus 5 [6] = assay: Tested for antiviral activity against human cytomegalovirus by plaque assay; assay type: functional, organism-based
Procedure, shortened: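 Towne strain HCMV (plaque-purified P0) on HFF monolayers. Inoculum about 50 PFU in 0.2 mL; compounds dissolved in the overlay medium. IC50 from linear regression of percent inhibition vs log concentration. Ganciclovir positive control; assay sets rejected if it deviated >1.5 SD from its mean response.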

Human alphaherpesvirus 1 = assay: Tested for antiviral activity against Herpes simplex virus type-1 using enzyme immunoassay
Calu-1 [7] = assay: Tested for in vitro cell growth inhibition of CALU-1 cells; assay type: functional, cell-based; conditions: Homo sapiens; procedure, shortened: as §3
Homo sapiens [8] = species on record: Homo sapiens; assay: Tested for in vitro cell growth inhibition of H.Ep. 2 cells; assay type: functional, cell-based; conditions: HEp-2; procedure, shortened: as §1
Human betaherpesvirus 5 [9] = assay: Tested for antiviral activity against human cytomegalovirus by yield reduction assay; assay type: functional
[10] = Tested for in vitro cell growth inhibition of NCI-H1437; assay type: functional; conditions: Homo sapiens; procedure, shortened: as §3
NCI-H460 [11] = assay: Tested for in vitro cell growth inhibition of NCI-H460; assay type: functional, cell-based; conditions: Homo sapiens; procedure, shortened: as §3
[12] = Tested for in vitro cell growth inhibition of […] cells; assay type: functional, cell-based; conditions: Homo sapiens; procedure, shortened: as §3
[13] = Tested for the inhibition of KB cell growth; assay type: functional, cell-based; conditions: Homo sapiens
Procedure, shortened: (§4)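 KB cells (MEM/Hank's, 5% fetal bovine serum). Growth measured spectrophotometrically after crystal violet staining 2 days after drug treatment. IC50 from linear regression of percent inhibition vs log concentration.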

L1210 [14] = assay: Tested for in vitro cell growth inhibition of L1210 cells; No significant effect; assay type: functional, cell-based, Mus musculus; procedure, shortened: as §2
Homo sapiens [15] = species on record: Homo sapiens; assay: Tested for in vitro cell growth inhibition of H. Ep. 2 cells; No significant effect; assay type: functional, cell-based; procedure, shortened: as §1
DLD-1 = assay: Tested for in vitro cell growth inhibition of DLD-1 cells; assay type: functional, cell-based; conditions: Homo sapiens; procedure, shortened: as §3
HT-29 = assay: Tested for in vitro cell growth inhibition of HT-29 cells; assay type: functional, cell-based; conditions: Homo sapiens; procedure, shortened: as §3
NCI-H417 [16] = assay: Tested for in vitro cell growth inhibition of NCI-N417 cells; assay type: functional, cell-based; conditions: Homo sapiens
NCI-H460 [17] = assay: Tested for in vitro cell growth inhibition of NCI-H460 cells; assay type: functional, cell-based; conditions: Homo sapiens; procedure, shortened: as §3
[18] = Tested for in vitro cell growth inhibition of NCI-H146 cells; assay type: functional, cell-based; conditions: Homo sapiens
SW-620 = assay: Tested for in vitro cell growth inhibition of SW-620 cells; assay type: functional, cell-based; conditions: Homo sapiens; procedure, shortened: as §3
[19] = Tested for in vitro cell growth inhibition of UMSCC-10A cells; assay type: functional, cell-based; conditions: Homo sapiens; procedure, shortened: as §3
[20] = Tested for in vitro cell growth inhibition of NCI-H1437 cells; assay type: functional, cell-based; conditions: Homo sapiens; procedure, shortened: as §3
[21] = Tested for the inhibition against KB cell growth; assay type: functional, cell-based; conditions: Homo sapiens; procedure, shortened: as §4

Compound | IC50 (HFF) | IC50 (L1210 [2]) | IC50 (Human betaherpesvirus 5 [6]) | IC50 (Human alphaherpesvirus 1) | IC50 (Calu-1 [7]) | IC90 (Human betaherpesvirus 5 [9]) | IC50 [13] | further results
Nc1nnc(O)c2c1ccn2[C@@H]1O[C@H](CO)[C@@H](O)[C@H]1O | > 100000 nM | 74000 nM | > 100000 nM | 90000 nM | – | – | – | IC50 (Homo sapiens [1]): Not Active; IC50 (NCI-H417 [3]): Not Active; IC50 [4]: Not Active; IC50 (Calu-1 [5]): Not Active
Nc1n[nH]c(=O)c2c1c(Br)cn2[C@@H]1O[C@H](CO)[C@@H](O)[C@H]1O | 2500 nM | 100 nM | 100 nM | 2000 nM | 230 nM | 40 nM | < 1200 nM | IC50 (Homo sapiens [8]): 200 nM; IC50 [10]: 500 nM; IC50 (NCI-H460 [11]): 500 nM; IC50 [12]: 1300 nM
O=c1[nH][nH]c(=O)c2c1ccn2[C@@H]1O[C@H](CO)[C@@H](O)[C@H]1O | > 100000 nM | – | > 100000 nM | > 100000 nM | – | – | – | IC50 (L1210 [14]): Not Active
Nc1nncc2c1ccn2C1O[C@H](CO)[C@@H](O)[C@H]1O (stereo partly specified) | > 100000 nM | – | > 100000 nM | > 100000 nM | – | – | – | IC50 (Homo sapiens [15]): Not Active; IC50 (L1210 [14]): Not Active
Nc1nnc(O)c2c1c(I)cn2C1O[C@H](CO)[C@@H](O)[C@H]1O (stereo partly specified) | 1000 nM | 80 nM | 400 nM | 4500 nM | 70 nM | 20 nM | 1200 nM | IC50 (DLD-1): 70 nM; IC50 (Homo sapiens [8]): 76 nM; IC50 (HT-29): 500 nM; IC50 (NCI-H417 [16]): 280 nM; IC50 (NCI-H460 [17]): 200 nM; IC50 [18]: 420 nM; IC50 (SW-620): 230 nM; IC50 [19]: 2500 nM; IC50 [20]: 130 nM
Nc1nncc2c1c(Br)cn2C1O[C@H](CO)[C@@H](O)[C@H]1O (stereo partly specified) | 100000 nM | – | 121000 nM | – | 11000 nM | 1400 nM | 12000 nM | IC50 (NCI-H460 [17]): 11000 nM
Nc1nnc(O)c2c1c(Cl)cn2C1O[C@H](CO)[C@@H](O)[C@H]1O (stereo partly specified) | 2100 nM | 230 nM | 200 nM | 6800 nM | – | 700 nM | 6100 nM | –
Nc1ncnc2c1c(Br)cn2[C@@H]1O[C@H](CO)[C@@H](O)[C@H]1O | 1200 nM | – | – | – | – | 3500 nM | 3000 nM | –
Nc1nc2c(ncn2COC(CO)CO)c(=O)[nH]1 [GANCICLOVIR] | > 100000 nM | – | 7700 nM | 3500 nM | – | 1800 nM | > 100000 nM | –
Nc1ncnc2c1ccn2[C@@H]1O[C@H](CO)[C@@H](O)[C@H]1O [TUBERCIDIN] | – | 43 nM | – | – | – | – | – | IC50 [21]: 1000 nM
